The results in this text go back to ChEMBL document CHEMBL1143746, “Synthesis and biological evaluation of sulfonylhydrazone-substituted imidazo[1,2-a]pyridines as novel PI3 kinase p110alpha inhibitors” (Bioorg Med Chem, 2007).

The test system of one experiment is A-375. Nature of the experiment: Inhibition of serum-induced proliferation of human A375 cells. It is filed as functional, cell-based. In outline: (§1)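 Cells were grown in DMEM with 10% FBS and penicillin/streptomycin and seeded at 1 × 10⁴ per well onto pre-spotted compound. After 46 h, Alamar blue was added. Fluorescence (ex 544/em 590 nm) was read 2 h later.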

The target of experiment [1] is Phosphatidylinositol 4,5-bisphosphate 3-kinase catalytic subunit alpha isoform (Bos taurus, UniProt P32871). The experiment is described as follows: Inhibition of GST-tagged bovine p110-alpha expressed in SF9/Baculovirus system by SPA.
Sequence of Phosphatidylinositol 4,5-bisphosphate 3-kinase catalytic subunit alpha isoform (P32871 whole entry, canonical isoform): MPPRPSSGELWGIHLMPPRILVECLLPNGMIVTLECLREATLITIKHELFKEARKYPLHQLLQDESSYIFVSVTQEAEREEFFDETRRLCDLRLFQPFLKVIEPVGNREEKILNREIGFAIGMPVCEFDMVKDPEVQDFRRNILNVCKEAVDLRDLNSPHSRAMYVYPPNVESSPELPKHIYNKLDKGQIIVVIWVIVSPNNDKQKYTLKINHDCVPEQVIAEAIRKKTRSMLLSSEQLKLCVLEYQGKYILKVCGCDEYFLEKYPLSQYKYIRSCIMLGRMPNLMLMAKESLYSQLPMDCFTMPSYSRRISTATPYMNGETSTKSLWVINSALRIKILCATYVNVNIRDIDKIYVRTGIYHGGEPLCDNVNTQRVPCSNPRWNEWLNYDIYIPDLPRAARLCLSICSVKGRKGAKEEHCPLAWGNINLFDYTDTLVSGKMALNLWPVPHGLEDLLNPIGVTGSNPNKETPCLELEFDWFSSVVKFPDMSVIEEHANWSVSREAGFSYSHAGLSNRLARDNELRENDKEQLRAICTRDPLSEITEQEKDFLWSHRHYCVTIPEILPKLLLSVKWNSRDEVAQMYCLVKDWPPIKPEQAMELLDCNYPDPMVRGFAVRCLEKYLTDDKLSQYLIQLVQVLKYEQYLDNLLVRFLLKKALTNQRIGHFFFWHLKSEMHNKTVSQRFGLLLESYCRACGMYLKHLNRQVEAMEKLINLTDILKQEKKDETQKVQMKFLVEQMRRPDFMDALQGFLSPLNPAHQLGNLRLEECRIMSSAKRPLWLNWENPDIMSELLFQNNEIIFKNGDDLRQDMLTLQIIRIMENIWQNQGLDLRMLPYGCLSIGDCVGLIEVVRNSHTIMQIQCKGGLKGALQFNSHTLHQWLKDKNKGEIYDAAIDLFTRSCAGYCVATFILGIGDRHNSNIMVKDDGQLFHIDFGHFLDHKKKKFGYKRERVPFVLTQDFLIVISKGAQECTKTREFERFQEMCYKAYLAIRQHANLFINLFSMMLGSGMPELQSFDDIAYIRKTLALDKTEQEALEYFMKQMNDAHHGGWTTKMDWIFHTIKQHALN
The test system of experiment [2] is HeLa. The experiment is described as follows: Inhibition of serum-induced proliferation of human HeLa cells. It is filed as functional, cell-based. The essentials:
as §1

The test system of experiment [3] is MCF7. The experiment is described as follows: Inhibition of serum-induced proliferation of human adriamycin-resistant MCF7 cells. The class given is functional, cell-based.
Experiment [4] deals with Phosphatidylinositol 4,5-bisphosphate 3-kinase catalytic subunit gamma isoform (Homo sapiens, UniProt P48736). Nature of the experiment: Inhibition of His-tagged human p110gamma expressed in SF9/Baculovirus system by SPA.
Sequence of Phosphatidylinositol 4,5-bisphosphate 3-kinase catalytic subunit gamma isoform (P48736 whole entry, the tested form may be a part, canonical isoform): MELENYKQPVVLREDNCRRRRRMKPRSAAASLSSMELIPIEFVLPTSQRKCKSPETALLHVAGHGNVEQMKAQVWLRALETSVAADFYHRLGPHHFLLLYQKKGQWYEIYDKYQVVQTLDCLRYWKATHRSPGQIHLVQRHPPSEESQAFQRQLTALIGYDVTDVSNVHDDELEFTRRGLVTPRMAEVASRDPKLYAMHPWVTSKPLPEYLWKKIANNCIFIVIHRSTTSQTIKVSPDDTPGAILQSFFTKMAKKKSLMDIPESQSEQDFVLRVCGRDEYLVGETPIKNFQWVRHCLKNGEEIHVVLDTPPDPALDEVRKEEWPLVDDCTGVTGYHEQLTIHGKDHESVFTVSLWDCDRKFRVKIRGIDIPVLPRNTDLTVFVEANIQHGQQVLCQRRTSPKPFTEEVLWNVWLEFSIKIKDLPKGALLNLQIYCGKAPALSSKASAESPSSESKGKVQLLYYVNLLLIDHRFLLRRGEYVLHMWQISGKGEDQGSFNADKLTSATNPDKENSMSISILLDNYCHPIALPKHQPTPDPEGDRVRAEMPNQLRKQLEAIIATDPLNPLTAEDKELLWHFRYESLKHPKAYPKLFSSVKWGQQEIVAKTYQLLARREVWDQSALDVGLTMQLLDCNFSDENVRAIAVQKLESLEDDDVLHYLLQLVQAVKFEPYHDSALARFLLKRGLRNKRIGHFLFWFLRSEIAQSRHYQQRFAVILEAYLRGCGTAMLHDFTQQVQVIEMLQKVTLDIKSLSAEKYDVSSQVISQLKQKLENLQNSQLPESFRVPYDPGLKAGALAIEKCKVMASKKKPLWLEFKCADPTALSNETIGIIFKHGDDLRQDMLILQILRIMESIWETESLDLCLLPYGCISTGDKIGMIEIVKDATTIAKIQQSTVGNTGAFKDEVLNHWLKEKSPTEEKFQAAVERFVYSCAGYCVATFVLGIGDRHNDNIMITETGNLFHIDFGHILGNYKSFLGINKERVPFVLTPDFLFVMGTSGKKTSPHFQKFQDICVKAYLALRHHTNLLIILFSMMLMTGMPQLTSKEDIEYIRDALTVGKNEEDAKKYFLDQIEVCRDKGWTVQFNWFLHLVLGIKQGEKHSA
Experiment [5] concerns the target Phosphatidylinositol 4-phosphate 3-kinase C2 domain-containing subunit beta (Homo sapiens, UniProt O00750). Nature of the experiment: Inhibition of glu-tagged PI3K C2-beta expressed in SF9/Baculovirus system by SPA.
In experiment [6] the test system is HeLa. Nature of the experiment: Suppression of tumor growth in human HeLa cell xenografted BALB/c nude mouse at 50 mg/kg/day, ip after 2 weeks. The settings on record: route intraperitoneal. It is filed as functional. The essentials: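 Female Balb/c-nu/nu mice, five per group, received 5 × 10⁶ HeLa cells subcutaneously in the hind quarters. Once tumors reached about 100 mm³, the compound was given i.p. at 50 mg/kg daily for 2 weeks. Tumor growth was compared with vehicle, and body weight was monitored.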
For orientation: In xenograft studies the graft and the host belong to different species.

In a further experiment the test system is A549. Nature of the experiment: Inhibition of serum-induced proliferation of human A549 cells. It is filed as functional, cell-based. In outline:
as §1

Experiment [7] has as its system MCF7. The experiment is described as follows: Inhibition of serum-induced proliferation of human MCF7 cells. It is filed as functional, cell-based.

Sequence of Phosphatidylinositol 4-phosphate 3-kinase C2 domain-containing subunit beta (O00750 whole entry, the tested form may be a part): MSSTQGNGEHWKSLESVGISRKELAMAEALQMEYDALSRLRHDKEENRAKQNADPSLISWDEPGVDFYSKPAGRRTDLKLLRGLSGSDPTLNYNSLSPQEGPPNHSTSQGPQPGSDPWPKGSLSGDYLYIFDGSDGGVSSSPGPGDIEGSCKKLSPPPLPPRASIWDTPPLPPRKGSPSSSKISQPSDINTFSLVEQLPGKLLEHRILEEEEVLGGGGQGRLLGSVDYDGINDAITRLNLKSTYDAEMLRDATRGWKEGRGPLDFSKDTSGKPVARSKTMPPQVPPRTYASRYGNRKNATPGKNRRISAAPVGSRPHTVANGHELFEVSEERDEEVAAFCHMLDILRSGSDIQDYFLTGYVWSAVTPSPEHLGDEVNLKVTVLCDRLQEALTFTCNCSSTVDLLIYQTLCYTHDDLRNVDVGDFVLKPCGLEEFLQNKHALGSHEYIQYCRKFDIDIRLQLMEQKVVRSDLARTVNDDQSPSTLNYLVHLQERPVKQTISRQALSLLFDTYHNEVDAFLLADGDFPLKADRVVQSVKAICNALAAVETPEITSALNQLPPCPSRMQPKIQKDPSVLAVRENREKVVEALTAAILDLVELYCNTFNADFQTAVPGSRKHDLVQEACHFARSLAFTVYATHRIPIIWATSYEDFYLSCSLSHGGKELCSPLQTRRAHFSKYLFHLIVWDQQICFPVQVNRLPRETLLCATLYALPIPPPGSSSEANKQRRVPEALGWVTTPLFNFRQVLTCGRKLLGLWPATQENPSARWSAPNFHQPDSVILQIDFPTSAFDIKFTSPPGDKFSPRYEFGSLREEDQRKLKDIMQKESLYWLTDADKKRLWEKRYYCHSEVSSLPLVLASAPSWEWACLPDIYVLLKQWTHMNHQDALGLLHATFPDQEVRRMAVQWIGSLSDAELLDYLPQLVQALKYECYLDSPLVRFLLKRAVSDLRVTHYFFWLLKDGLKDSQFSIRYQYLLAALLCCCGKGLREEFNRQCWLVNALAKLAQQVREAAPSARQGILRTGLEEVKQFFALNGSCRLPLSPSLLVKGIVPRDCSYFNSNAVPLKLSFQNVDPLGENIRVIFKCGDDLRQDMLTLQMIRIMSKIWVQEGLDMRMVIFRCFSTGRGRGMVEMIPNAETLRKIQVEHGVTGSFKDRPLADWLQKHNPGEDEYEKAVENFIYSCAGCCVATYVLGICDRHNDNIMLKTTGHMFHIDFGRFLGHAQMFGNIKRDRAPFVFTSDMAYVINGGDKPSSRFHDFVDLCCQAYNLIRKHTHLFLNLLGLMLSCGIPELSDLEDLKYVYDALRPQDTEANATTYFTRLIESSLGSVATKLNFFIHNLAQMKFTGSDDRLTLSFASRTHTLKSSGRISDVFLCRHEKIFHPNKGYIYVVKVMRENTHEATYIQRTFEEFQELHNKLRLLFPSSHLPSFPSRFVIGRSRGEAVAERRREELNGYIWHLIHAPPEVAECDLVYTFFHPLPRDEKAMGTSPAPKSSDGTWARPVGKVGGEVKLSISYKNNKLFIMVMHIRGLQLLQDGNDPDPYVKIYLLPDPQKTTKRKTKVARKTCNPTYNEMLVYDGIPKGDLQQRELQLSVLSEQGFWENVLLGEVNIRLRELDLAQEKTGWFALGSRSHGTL

Consider `Cc1ccc([N+](=O)[O-])cc1S(=O)(=O)n1ccc(-c2c(C)nc3ccc(Br)cn23)n1`, for which the IC50 (commonly the concentration that gives 50% inhibition) in the experiment on A-375 amounted to 0.73 µM.
With `C/C(=N\NS(=O)(=O)c1cc([N+](=O)[O-])ccc1C)c1cnc2ccc(Br)cn12`, the IC50 in the experiment on A-375 came to 12 µM; in experiment [1], 0.017 µM.
For the molecule `Cc1ccc([N+](=O)[O-])cc1S(=O)(=O)N/N=C/c1cnc2ccc(Br)cn12`, the IC50 came out at 9 µM in the experiment on A-375 and 0.021 µM in experiment [1].
The corresponding values for `C/C(=N\N(C)S(=O)(=O)c1cc([N+](=O)[O-])ccc1C)c1cnc2ccc(Br)cn12` are 20 µM and 0.081 µM.
Consider `C/C(=N\N(C)S(=O)(=O)c1cc([N+](=O)[O-])ccc1C)c1c(C)nc2ccc(Br)cn12`, for which it took 0.17 µM to reach half-maximal inhibition in experiment [1] (IC50).
The same measure, in the same setting: the figure for `C/C(=N\NS(=O)(=O)c1cc([N+](=O)[O-])ccc1C)c1c(C)nc2ccc(Br)cn12` is 0.4 µM.
As for `Cc1nc2ccccn2c1-c1ccn(S(=O)(=O)c2ccc(F)cc2)n1`, in the experiment on A-375, the midpoint of inhibition, the IC50, lay at 23 µM.
In the case of `Cc1ccc([N+](=O)[O-])cc1S(=O)(=O)N(C)/N=C/c1cnc2ccc(F)cn12`, the IC50 in the experiment on A-375 amounted to 0.18 µM; in experiment [1], 0.0053 µM.
Turning to `CCOC(=O)c1ccc2ncc(/C=N/N(C)S(=O)(=O)c3cc([N+](=O)[O-])ccc3C)n2c1`, the IC50 was found to be 9.35 µM in the experiment with A-375 and 0.34 µM in experiment [1].
As for `Cc1ccc([N+](=O)[O-])cc1S(=O)(=O)N(C)/N=C/c1cnc2ccc(Cl)cn12`, the IC50 with A-375 is 0.056 µM; in experiment [1] it was 0.00077 µM.
For `Cc1ccc([N+](=O)[O-])cc1S(=O)(=O)N(C)/N=C/c1cnc2ccc(C(F)(F)F)cn12`, the IC50 in the experiment on A-375 was 0.09 µM; in experiment [1] it was 0.014 µM.
Regarding `Cc1ccc([N+](=O)[O-])cc1S(=O)(=O)N(C)/N=C/c1cnc2ccc(C#N)cn12`, the IC50 with A-375 came to 0.033 µM; in [1], 0.00026 µM.
As for `Cc1ccc([N+](=O)[O-])cc1S(=O)(=O)N(C)/N=C/c1cnc2ccc(Br)cn12.Cl`, the IC50 in the experiment with HeLa [2] was 0.051 µM; in the experiment on MCF7 [3], 0.039 µM; in [4], 0.04 µM; in [5] it was 0.1 µM; in the experiment on A-375 it was 0.058 µM; in the experiment on A549, 0.069 µM. Also, 0.019 µM corresponded to half-maximal inhibition in the experiment with MCF7 [7] (IC50). The molecule further returned an Activity with HeLa [6] of 62%.
For `Cc1ccc([N+](=O)[O-])cc1S(=O)(=O)N(C)/N=C/c1cnc2ccc(C(N)=O)cn12`, the IC50 in the experiment with A-375 was found to be 8.96 µM; in experiment [1] it was 0.78 µM.
Regarding `Cc1ccc2ncc(/C=N/N(C)S(=O)(=O)c3cc([N+](=O)[O-])ccc3C)n2c1`, the IC50 in the experiment on A-375 came out at 0.12 µM; in experiment [1], 0.006 µM.
For `O=c1cc(N2CCOCC2)oc2c(-c3ccccc3)cccc12` [LY-294002], in the experiment on A-375, half-maximal inhibition (IC50) was put at 8.4 µM.
